Reference: ChEMBL document CHEMBL4725282, “Discovery of a Conformationally Constrained Oxazolidinone with Improved Safety and Efficacy Profiles for the Treatment of Multidrug-Resistant Tuberculosis” (J Med Chem, 2020)
In brackets after ≈: the same amount, converted by molar mass.

How the values were obtained:
[1] = tested on: Mycobacterium tuberculosis; assay: Antitubercular activity against Mycobacterium tuberculosis H37Rv incubated for 7 days by microplate alamar blue assay; format: functional; details: 168 h, time 7 day
Outline: (§1)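 MIC determined by microplate alamar blue assay (MABA) following a published protocol.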

[2] = Inhibition of mitochondrial protein synthesis in rat H9c2 cells measured after 5 days by ELISA; format: cell-based; details: H9c2, 120 h
Outline: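 H9C2 cells in DMEM with 10% FBS, seeded 1500/well. After 18 h, compound added at final 0.03–200 μM (3-fold series), then 5 days at 37 °C, 5% CO2; 0.5% DMSO negative control. MPS inhibition read by MitoBiogenesis In-Cell ELISA; IC50 calculated.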

[3] = Stability in CD-1 mouse liver microsome assessed as parent compound remaining at 1 uM measured after 30 mins in presence of NADPH by LC-MS/MS analysis; format: ADME; details: liver microsomes, read-out: Stabilty
Outline: (§2)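 Liver microsomes (male CD-1 mouse or pooled human), 1 mg/mL protein, compound 1 µM, 37°C with shaking. Started with 1 mM NADPH or run without cofactor. Quenched with ice-cold ACN/MeOH containing internal standard. Parent quantified by LC-MS/MS; 30 min concentration normalised to time zero.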

[4] = Stability in CD-1 mouse liver microsome at 1 uM measured after 30 mins in absence of NADPH by LC-MS/MS analysis; format: ADME; details: microsomes, 0.5 h; outline: as §2
Vero = assay: Cytotoxicity against African green monkey Vero cells assessed as reduction in cell viability measured after 48 hrs by MTT assay; format: cell-based; details: Chlorocebus sabaeus
Outline: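 Cytotoxicity on Vero or HepG2 cells by MTT assay, run as previously reported.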

[5] = Terminal half life in Balb/c mouse at 25 mg/kg, po by LC-MS/MS analysis; format: ADME, organism-based; details: in vivo, read-out: beta t1/2 (converted)
Outline: (§3)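 Female BALB/c mice, 20-25 g, five per route. Dosed 25 mg/kg p.o. in 0.5% carboxymethyl cellulose or 2.5 mg/kg i.v. in 10% DMSO/saline. Blood sampled 5 min-72 h (p.o.) or 2 min-48 h (i.v.), quantified by LC/MS/MS with ESI+. Parameters by non-compartmental analysis; F = (AUCpo×dose_iv)/(AUCiv×dose_po)×100%.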

[6] = Tmax in Balb/c mouse at 25 mg/kg, po by LC-MS/MS analysis; format: ADME, organism-based; details: in vivo; outline: as §3
[7] = Cmax in Balb/c mouse at 25 mg/kg, po by LC-MS/MS analysis; format: ADME, organism-based; set-up: route oral, dose 25 mg/kg; details: in vivo
Outline: (§4)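 Female BALB/c mice (20–25 g), five per route. Oral dose 25 mg/kg in 0.5% carboxymethyl cellulose; i.v. dose 2.5 mg/kg in 10% DMSO/physiological saline. Blood sampled 5 min–72 h after p.o. and 2 min–48 h after i.v. Analyte quantified by LC/MS/MS (ESI positive, C18, isocratic methanol/water). Parameters from non-compartmental analysis.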

[8] = AUC (0 to t) in Balb/c mouse at 25 mg/kg, po by LC-MS/MS analysis; format: ADME, organism-based; set-up: dose 25 mg/kg; details: in vivo; outline: as §4
[9] = AUC (0 to infinity) in Balb/c mouse at 25 mg/kg, po by LC-MS/MS analysis; format: ADME, organism-based; set-up: route oral, time infinity, dose 25 mg/kg; details: in vivo; outline: as §4
[10] = MRT (0 to t) in Balb/c mouse at 25 mg/kg, po by LC-MS/MS analysis; format: ADME, organism-based; details: in vivo; outline: as §4
[11] = MRT (0 to infinity) in Balb/c mouse at 25 mg/kg, po by LC-MS/MS analysis; format: ADME, organism-based; details: in vivo; outline: as §4
[12] = tested on: Mycobacterium tuberculosis; assay: Antitubercular activity against Mycobacterium tuberculosis isolate 12525 incubated for 7 days by microplate alamar blue assay; format: functional; details: isolate 12525, 168 h, time 7 day; outline: as §1
[13] = Mycobacterium tuberculosis, H37Rv, read-out: MIC

Compound	MIC [1, 13] [mg/L]	IC50 [2] [µM]	IC50 (Vero) [mg/L]	other results
O=C(NC[C@@H]1OC(=O)N2c3cc(F)c(N4CCSCC4)cc3OC[C@@H]12)c1ccncc1	0.16 (≈ 0.36 µM)	> 100		remaining at 0.5 h, 1 µM [3]: 20.8%; Stabilty [4]: Stable
CC(=O)NC[C@@H]1OC(=O)N2c3cc(F)c(N4CCSCC4)cc3OC[C@@H]12 (racemic)				MIC [1]: 0.16 mg/L (≈ 0.419 µM)
O=C1O[C@@H](Cn2ccnn2)[C@@H]2COc3cc(N4CCSCC4)c(F)cc3N12	0.23 (≈ 0.588 µM)	> 100		remaining at 0.5 h, 1 µM [3]: 21.7%; Stabilty [4]: Stable
CC(=O)NC[C@@H]1OC(=O)N2c3cc(F)c(N4CCOCC4)cc3OC[C@@H]12	0.89 (≈ 2.44 µM)	51.2	> 64	
O=C1O[C@@H](CO)[C@H]2COc3cc(N4CCSCC4)c(F)cc3N12 (racemic)	> 32			
CNC[C@@H]1OC(=O)N2c3cc(F)c(N4CCSCC4)cc3OC[C@@H]12	> 32		46.5 (≈ 132 µM)	
O=C(NC[C@@H]1OC(=O)N2c3cc(F)c(N4C5CCC4CSC5)cc3OC[C@@H]12)C1CCC1	0.97 (≈ 2.17 µM)		34.7 (≈ 77.5 µM)	
CC(=O)OC[C@@H]1OC(=O)N2c3cc(F)c(N4CCSCC4)cc3OC[C@@H]12	> 1			
O=C1O[C@@H](CNc2ccon2)[C@@H]2COc3cc(N4CCSCC4)c(F)cc3N12	0.03 (≈ 0.0738 µM)	> 100		remaining at 0.5 h, 1 µM [3]: 0%; Stabilty [4]: Stable
CC(=O)NC[C@@H]1OC(=O)N2c3cc(F)c(N4CCS(=O)(=O)CC4)cc3OC[C@@H]12	0.93 (≈ 2.25 µM)	26		half-life [5]: 7.64 h; Tmax [6]: 1 h; Cmax [7]: 0.118 µg/mL; AUC(0-t) [8]: 1.25 µg·h/mL; AUC(0-inf) [9]: 1.48 µg·h/mL; MRT last [10]: 10.3 h; MRT inf [11]: 14.3 h
CC(=O)NC[C@@H]1OC(=O)N2c3cc(F)c(N4CC5(COC5)C4)cc3OC[C@@H]12	3.92 (≈ 10.4 µM)			
COC(=O)NC[C@@H]1OC(=O)N2c3cc(F)c(N4C5CCC4CSC5)cc3OC[C@@H]12	1.68 (≈ 3.97 µM)		> 64	
O=C(NC[C@@H]1OC(=O)N2c3cc(F)c(N4CC5(COC5)C4)cc3OC[C@@H]12)C1CC1	3.09 (≈ 7.66 µM)			
O=C(NC[C@@H]1OC(=O)N2c3cc(F)c(N4C5CCC4CSC5)cc3OC[C@@H]12)c1cnccn1	> 32		9.53 (≈ 20.2 µM)	
CS(=O)(=O)NC[C@@H]1OC(=O)N2c3cc(F)c(N4CCSCC4)cc3OC[C@@H]12	3.9 (≈ 9.34 µM)			
CC(=O)N(C)C[C@@H]1OC(=O)N2c3cc(F)c(N4CCSCC4)cc3OC[C@@H]12	> 1			
CC(=O)NC[C@@H]1OC(=O)N2c3cc(F)c(N4C5CCC4CSC5)cc3OC[C@@H]12	0.92 (≈ 2.26 µM)		58.5 (≈ 144 µM)	
O=C(NC[C@@H]1OC(=O)N2c3cc(F)c(N4CC5(COC5)C4)cc3OC[C@@H]12)C1CCC1	4.2 (≈ 10.1 µM)			
NC[C@@H]1OC(=O)N2c3cc(F)c(N4CCSCC4)cc3OC[C@H]12 (racemic)	> 32			
CC(=O)N(C[C@@H]1OC(=O)N2c3cc(F)c(N4CCSCC4)cc3OC[C@@H]12)C(C)=O	0.34 (≈ 0.803 µM)		> 64	

Compound	MIC [1, 13] [mg/L]	IC50 [2] [µM]	IC50 (Vero) [mg/L]	other results
CC(=O)NC[C@@H]1OC(=O)N2c3cc(F)c(N4CCC(F)(F)CC4)cc3OC[C@@H]12	0.91 (≈ 2.28 µM)	10.1		
NC[C@@H]1OC(=O)N2c3cc(F)c(N4CCSCC4)cc3OC[C@@H]12		> 100	36 (≈ 106 µM)	MIC [1]: 0.03 mg/L (≈ 0.0884 µM); remaining at 0.5 h, 1 µM [3]: 15.8%; Stabilty [4]: Stable
O=C(NC[C@@H]1OC(=O)N2c3cc(F)c(N4CCSCC4)cc3OC[C@@H]12)C1CCC1	0.03 (≈ 0.0712 µM)	53.7		remaining at 0.5 h, 1 µM [3]: 4%; Stabilty [4]: Stable
O=C1O[C@@H](Cn2ccnn2)[C@@H]2COc3cc(N4C5CCC4CSC5)c(F)cc3N12	> 32		> 64	
CC(C)C(=O)NC[C@@H]1OC(=O)N2c3cc(F)c(N4C5CCC4CSC5)cc3OC[C@@H]12	1.48 (≈ 3.4 µM)		> 64	
NC[C@@H]1OC(=O)N2c3cc(F)c(N4CCSCC4)cc3OC[C@@H]12 (racemic)				MIC [1]: 0.1 mg/L (≈ 0.295 µM)
CC(C)C(=O)NC[C@@H]1OC(=O)N2c3cc(F)c(N4CCSCC4)cc3OC[C@@H]12	0.1 (≈ 0.244 µM)	> 100		remaining at 0.5 h, 1 µM [3]: 6.02%; Stabilty [4]: Stable
O=C(NC[C@@H]1OC(=O)N2c3cc(F)c(N4CCSCC4)cc3OC[C@@H]12)c1cnccn1	0.12 (≈ 0.269 µM)	> 100	40.7 (≈ 91.3 µM)	remaining at 0.5 h, 1 µM [3]: 6.85%; Stabilty [4]: Stable
COC(=O)NC[C@@H]1OC(=O)N2c3cc(F)c(N4CCSCC4)cc3OC[C@@H]12	0.03 (≈ 0.0755 µM)	> 100		remaining at 0.5 h, 1 µM [3]: 3.59%; Stabilty [4]: Stable
O=C1O[C@@H](CO)[C@@H]2COc3cc(N4CCSCC4)c(F)cc3N12 (racemic)	3.79 (≈ 11.1 µM)			
O=C(NC[C@@H]1OC(=O)N2c3cc(F)c(N4CCSCC4)cc3OC[C@@H]12)C1CC1	0.03 (≈ 0.0736 µM)	> 100		remaining at 0.5 h, 1 µM [3]: 15%; Stabilty [4]: Stable
O=C1O[C@@H](CNc2ccon2)[C@@H]2COc3cc(N4C5CCC4CSC5)c(F)cc3N12	2.52 (≈ 5.83 µM)		> 64	
CC(=O)NC[C@H]1OC(=O)N2c3cc(F)c(N4CCSCC4)cc3OC[C@H]12	> 32			
O=C(NC[C@@H]1OC(=O)N2c3cc(F)c(N4C5CCC4CSC5)cc3OC[C@@H]12)C1CC1	0.98 (≈ 2.26 µM)		> 64	
CC(=O)NC[C@@H]1OC(=O)N2c3cc(F)c(N4CCSCC4)cc3OC[C@H]12 (racemic)	> 32			
O=C(NC[C@@H]1OC(=O)N2c3cc(F)c(N4C5CCC4CSC5)cc3OC[C@@H]12)c1ccncc1	2.83 (≈ 6.01 µM)		> 64	
CO[C@H]1/C=C/O[C@@]2(C)Oc3c(C)c(O)c4c(O)c(c(/C=N/N5CCN(C)CC5)c(O)c4c3C2=O)NC(=O)/C(C)=C\C=C\[C@H](C)[C@H](O)[C@@H](C)[C@@H](O)[C@@H](C)[C@H](OC(C)=O)[C@@H]1C [RIFAMPIN]				MIC [12]: > 10 mg/L
CC(=O)NC[C@@H]1OC(=O)N2c3ccc(N4CCSCC4)cc3OC[C@@H]12	0.79 (≈ 2.17 µM)		> 64	
O=C1O[C@@H](Cn2ccnn2)[C@@H]2COc3cc(N4CC5(COC5)C4)c(F)cc3N12	> 32		> 64	
